Values after ≈ are worked out from the molar mass of the structure shown. Active and inactive are the calls of the source. The rule behind the calls is not given here.
Assays:
Format in all cases: functional, organism-based
Pichia kudriavzevii [1] = assay: Antifungal activity against Candida krusei ATCC 6258 after 48 hrs by two fold serial dilution technique at 20 ug/mL
Summary of the method: (§1)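 Top concentration in the dilution series was 20 µg/mL.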

Nakaseomyces glabratus [2] = assay: Antifungal activity against Candida glabrata ATCC 90030 after 48 hrs by two fold serial dilution technique at 20 ug/mL; summary of the method: as §1
Aspergillus fumigatus [3] = assay: Antifungal activity against Aspergillus fumigatus ATCC 90906 after 48 hrs by two fold serial dilution technique at 20 ug/mL; summary of the method: as §1
Cryptococcus neoformans [4] = assay: Antifungal activity against Cryptococcus neoformans ATCC 90113 after 72 hrs by two fold serial dilution technique; conditions: ATCC 90113, 72 h; summary of the method: as §1
Candida albicans [5] = assay: Antifungal activity against Candida albicans ATCC 90028 after 48 hrs by two fold serial dilution technique at 20 ug/mL; summary of the method: as §1
Nakaseomyces glabratus [6] = assay: Antifungal activity against Candida glabrata ATCC 90030 after 48 hrs by two fold serial dilution technique; conditions: ATCC 90030, 48 h; summary of the method: as §1
Aspergillus fumigatus [7] = assay: Antifungal activity against Aspergillus fumigatus ATCC 90906 after 48 hrs by two fold serial dilution technique
Pichia kudriavzevii [8] = assay: Antifungal activity against Candida krusei ATCC 6258 after 48 hrs by two fold serial dilution technique; conditions: ATCC 6258, 48 h
Candida albicans [9] = assay: Antifungal activity against Candida albicans ATCC 90028 after 48 hrs by two fold serial dilution technique; conditions: ATCC 90028, 48 h
Cryptococcus neoformans [10] = assay: Antifungal activity against Cryptococcus neoformans ATCC 90113 after 72 hrs by two fold serial dilution technique at 20 ug/mL; summary of the method: as §1

Row | IC50 (Cryptococcus neoformans [4]) [µg/mL] | MIC (Cryptococcus neoformans [4]) [µg/mL] | SMILES | Activity (Pichia kudriavzevii [1]) | Activity (Nakaseomyces glabratus [2]) | Activity (Aspergillus fumigatus [3]) | MFC (Cryptococcus neoformans [4]) [µg/mL] | Activity (Candida albicans [5]) | IC50 (Nakaseomyces glabratus [6]) [µg/mL] | MFC (Nakaseomyces glabratus [6]) [µg/mL] | MIC (Nakaseomyces glabratus [6]) [µg/mL] | IC50 (Aspergillus fumigatus [7]; ATCC 90906, 48 h) [µg/mL] | IC50 (Pichia kudriavzevii [8]) [µg/mL] | IC50 (Candida albicans [9]) [µg/mL] | further results
1 | 5.73 (≈ 15.8 µM) | 10 (≈ 27.6 µM) | CC1(C)CCC[C@]2(C)[C@H]3C=C4C(=CC(=O)C(O)=C4Cl)O[C@@]3(C)CC[C@@H]12 [CHLOROPUUPEHENONE] | inactive | inactive | inactive | 20 (≈ 55.1 µM) | inactive | – | – | – | – | – | – | –
2 | 0.38 (≈ 1.16 µM) | 0.63 (≈ 1.92 µM) | CC1(C)CCC[C@]2(C)[C@H]3C=C4C=C(O)C(=O)C=C4O[C@@]3(C)CC[C@@H]12 [PUUPEHENONE] | – | – | – | 1.25 (≈ 3.81 µM) | – | 2.67 (≈ 8.13 µM) | 10 (≈ 30.4 µM) | 10 (≈ 30.4 µM) | 5.63 (≈ 17.1 µM) | 1.49 (≈ 4.54 µM) | 3.02 (≈ 9.19 µM) | MFC (Aspergillus fumigatus [7]): inactive; MIC (Aspergillus fumigatus [7]; ATCC 90906, 48 h): 10 µg/mL (≈ 30.4 µM); MFC (Pichia kudriavzevii [8]): 2.5 µg/mL (≈ 7.61 µM); MIC (Pichia kudriavzevii [8]): 2.5 µg/mL (≈ 7.61 µM); MFC (Candida albicans [9]): 10 µg/mL (≈ 30.4 µM); MIC (Candida albicans [9]): 10 µg/mL (≈ 30.4 µM)
3 | – | – | CC1(C)CCC[C@]2(C)[C@H]3C=C4C(=CC(=O)[C@H](O)[C@@H]4O)O[C@@]3(C)CC[C@@H]12 | inactive | inactive | inactive | – | inactive | – | – | – | – | – | – | Activity (Cryptococcus neoformans [10]): inactive

Row | SMILES | IC50 (Cryptococcus neoformans [4]) [µg/mL] | MIC (Cryptococcus neoformans [4]) [µg/mL] | Activity (Pichia kudriavzevii [1]) | Activity (Nakaseomyces glabratus [2]) | Activity (Aspergillus fumigatus [3]) | MFC (Cryptococcus neoformans [4]) [µg/mL] | Activity (Candida albicans [5]) | IC50 (Nakaseomyces glabratus [6]) [µg/mL] | MFC (Nakaseomyces glabratus [6]) [µg/mL] | MIC (Nakaseomyces glabratus [6]) [µg/mL] | IC50 (Aspergillus fumigatus [7]; ATCC 90906, 48 h) [µg/mL] | IC50 (Pichia kudriavzevii [8]) [µg/mL] | IC50 (Candida albicans [9]) [µg/mL] | further results
4 | C[C@@H]1[C@H](O)[C@@H](C)/C=C/C=C/C=C/C=C/C=C/C=C/C=C/[C@H](O[C@@H]2O[C@H](C)[C@@H](O)[C@H](N)[C@@H]2O)C[C@@H]2O[C@](O)(C[C@@H](O)C[C@@H](O)[C@H](O)CC[C@@H](O)C[C@@H](O)CC(=O)O[C@H]1C)C[C@H](O)[C@H]2C(=O)O [AMPHOTERICIN B] | 0.34 (≈ 0.368 µM) | 0.63 (≈ 0.682 µM) | – | – | – | 0.63 (≈ 0.682 µM) | – | 0.29 (≈ 0.314 µM) | 0.63 (≈ 0.682 µM) | 0.63 (≈ 0.682 µM) | 1.02 (≈ 1.1 µM) | 0.699 (≈ 0.756 µM) | 0.26 (≈ 0.281 µM) | MFC (Aspergillus fumigatus [7]; ATCC 90906, 48 h): 5 µg/mL (≈ 5.41 µM)

— ChEMBL document CHEMBL1154178, “Puupehanol, a sesquiterpene-dihydroquinone derivative from the marine sponge Hyrtios sp” (Bioorg Med Chem Lett, 2009)
